Compounds with a hit are over-represented: about 2.1% of the library has one in this group of screens.
APJ agonist = agonists of human apelin receptor APJ, primary screen, CHO-K1 cells, PathHunter beta-arrestin, luminescence; P35414; 0% DMSO wells, 100% apelin; activation, % at 20 µM; actives 0.11% (n = 330,000); AID 2520, 2010;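 active = activation more than six SD over the plate average, tested at 20 µM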
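Material: CHO-K1 APJ beta-arrestin complementation cell line; Input: cell density 1000 per well; Incubation: compound stimulation 90 min at 25 °C, detection 60 min; Signal: luminescence from split beta-galactosidase complementation, Galacton Star/Emerald II substrate; Controls: DMSO-only wells as negative, 10 nM Apelin-13 as positive control.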
CCR6 antagonist = CCR6 receptor antagonists, primary screen, cell-based, CHO-K1, luminescence, beta-arrestin, uHTS. CHO-K1 CCR6 PathHunter beta-arrestin, CCL20-stimulated. actives 0.49% (n = 340,000). inhibition, % at 20 µM;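 active = compounds whose inhibition of the agonist-driven luminescence signal at 20 µM reaches about 50%, limit read from the data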;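 also: cells stimulated with CCL20 at 14 nM final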
HTR2A ag = mouse Htr2a agonists via beta-arrestin recruitment, primary screen, cell-based, luminescence. 5-hydroxytryptamine receptor 2A (Mus musculus), P35363. CHO-K1 mHTR2A beta-arrestin complementation; percent of 30 µM serotonin response. activation, % at 7.6 µM. actives 0.66% (n = 360,000). AID 624169, 2012;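 active = activation above a run cutoff, the mean activation of all tested compounds plus 3 SD, cut at about 14% in these data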
CXCR6 inh = CXCR6 receptor inhibitors, primary screen, cell-based, beta-arrestin, luminescence, CHO-K1 PathHunter, 1536-well | inhibition, % at 20 µM | actives 0.36% (n = 360,000); in the data active = inhibition above about 34%, passing the limit was not always enough;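 also: antagonist mode with CXCL16 agonist at 10 nM final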
Target sequence (O00574 whole entry, looked up): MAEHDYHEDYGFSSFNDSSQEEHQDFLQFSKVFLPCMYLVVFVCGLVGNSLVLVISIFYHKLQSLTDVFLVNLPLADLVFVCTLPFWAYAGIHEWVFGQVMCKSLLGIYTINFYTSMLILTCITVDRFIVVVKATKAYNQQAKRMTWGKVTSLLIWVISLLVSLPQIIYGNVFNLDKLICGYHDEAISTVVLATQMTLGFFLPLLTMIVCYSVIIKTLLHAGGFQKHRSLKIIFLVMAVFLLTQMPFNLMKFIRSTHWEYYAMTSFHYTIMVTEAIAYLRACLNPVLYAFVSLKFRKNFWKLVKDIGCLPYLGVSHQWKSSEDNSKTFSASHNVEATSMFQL
APJ antagonist = antagonists of human apelin receptor APJ, primary screen, CHO-K1 cells, beta-arrestin complementation, luminescence; P35414; actives 0.32% (n = 330,000); inhibition, % at 20 µM;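 active = inhibition above about 40% at 20 µM, limit read from the data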;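 also: cells challenged with 10 nM apelin-13 agonist together with compound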
EBI2 antag = EBI2 receptor antagonists, beta-arrestin recruitment, primary screen, cell-based, luminescence, 7a,25-OHC stimulation, uHTS | AID 651636, 2012 | inhibition, % at 5 µM | 7a,25-OHC stimulated | actives 0.81% (n = 360,000) | G-protein coupled receptor 183 (Homo sapiens), P32249; in the data active = inhibition above about 38%;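 also: enzyme fragment complementation signal reports receptor beta-arrestin coupling in cells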
APJ antag confirm = APJ antagonists blocking beta-arrestin recruitment, confirmation, cell-based, luminescence, single concentration, uHTS hits | shares compounds with APJ antagonist | antagonist mode | inhibition, % at 20 µM | actives 66% (n = 950); in the data active = inhibition above about 50%
Large screens that a line does not name were inactive (follow-up assays come after a bar, where shown).

CCC1=NN(C(=O)c2ccc(Cl)cc2)C(O)(c2ccccc2)C1 (stereo not given)	APJ antagonist 41 | APJ antag confirm inactive
Cn1c(=O)[nH]c(=O)c2c1nc(N1CCNCC1)n2Cc1cccc2ccccc12	CCR6 antagonist 54, CXCR6 inh 45, APJ antagonist 41 | APJ antag confirm 92
O=C(CN(C(=O)c1csnn1)c1ccccc1F)NCc1ccccc1	none
CC(=O)Nc1ccc(NCc2cccs2)cc1	APJ antagonist 104 | APJ antag confirm inactive
CCOC(=O)C1=C(C)N=c2s/c(=C/c3cccc([N+](=O)[O-])c3O)c(=O)n2C1c1cc(OC)c(OC)c(OC)c1 (stereo not given)	CCR6 antagonist 55, APJ antagonist 40 | APJ antag confirm 90
CCCCNC(=O)Nc1nc2ccccc2s1	none
Cn1ncc([N+](=O)[O-])c1C(=O)Nc1ccc(C2CCCCC2)cc1	none
COc1ccc(Nc2ccc([N+](=O)[O-])c3nonc23)c(OC)c1	CCR6 antagonist 60, CXCR6 inh 44, APJ antagonist 44 | APJ antag confirm 78
CCOC(=O)C1=C(C)N=c2s/c(=C/c3cccc([N+](=O)[O-])c3O)c(=O)n2C1c1ccccc1 (stereo not given)	CCR6 antagonist 71, APJ antagonist 50 | APJ antag confirm 99
CCOC(=O)C1=C(c2ccccc2)N=c2s/c(=C\c3ccc(O)cc3)c(=O)n2C1c1cccs1 (stereo not given)	CCR6 antagonist 53, APJ antagonist 42 | APJ antag confirm 102
CC(=O)N/N=C(/c1ccccc1)C(O)c1ccccc1 (stereo not given)	APJ antagonist 43 | APJ antag confirm inactive
C=CCN(CC=C)C(=S)Nc1ccc2nsnc2c1	none
Cc1ccn2c(CNC(C)CCn3cccn3)c(C(=O)N3CCCCCC3)nc2c1 (stereo not given)	none
Cc1ccc(C(C[N+](=O)[O-])Sc2ccc(N)cc2)cc1 (stereo not given)	CCR6 antagonist 52, CXCR6 inh 53, APJ antagonist 46 | APJ antag confirm 74
O=C(OCC(=O)N1CCCC1)c1ccc(O)cc1	none
NC(=S)NC1CCS(=O)(=O)C1 (stereo not given)	none
Cc1ccc(CNC(=S)N2CCOCC2)cc1	none
CCCCS(=O)(=O)/C=C\C=C/S(=O)(=O)CCCC	CCR6 antagonist 81, CXCR6 inh 78, APJ antagonist 69, EBI2 antag 51 | APJ antag confirm 89
Cn1c(=O)c2c(nc(N3CCNCC3)n2Cc2cccc3ccccc23)n(C)c1=O	CCR6 antagonist 62, CXCR6 inh 47, APJ antagonist 57 | APJ antag confirm 99
ON1C(c2ccccc2C(F)(F)F)N(O)[C@H]2CCCC[C@H]21 (stereo not given in full)	APJ antagonist 40 | APJ antag confirm inactive
CC(/C=N\N1CCN(Cc2ccc(C)cc2)CC1)=C\c1ccccc1	none
O=C(COc1ccccc1Cl)N1CCN(C(=O)c2ccco2)CC1	none
O=C(NNc1ccc(Cl)cc1)c1sccc1Cl	APJ antagonist 62 | APJ antag confirm 98
Cc1ccc(NNC(=O)c2cc(C(C)(C)C)nn2Cc2ccccc2)cc1	APJ antagonist 41 | APJ antag confirm 103
C/C(N)=C(/C#N)C(=O)COC(=O)CSc1ccc2ccccc2c1	none
